Experimental data published in ChEMBL document CHEMBL1130207, “Structure-activity relationships for acridine-substituted analogues of the mixed topoisomerase I/II inhibitor N-[2-(dimethylamino)ethyl]acridine-4-carboxamide” (J Med Chem, 1997).

Legend:
[1] = test system: Jurkat; assay: Ratio of IC50 of mutant Jurkat leukemia (JLD) to the IC50 of Jurkat leukemia (JLC sensitive, wild type); assay type: functional, Homo sapiens
Method in brief: (§1)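 Jurkat lines were each plated at 3.75 × 10³ per well and grown 4 days with drug: parental JL_C, amsacrine-resistant JL_A and doxorubicin-resistant JL_D. Growth was read by sulforhodamine assay. IC50 is the concentration giving 50% of control cell number. Ratio is IC50 in JL_A or JL_D divided by IC50 in JL_C.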

[2] = test system: Jurkat; assay: Ratio of IC50 of Jurkat leukemia amsacrine (JLA) to the IC50 of Jurkat leukemia (JLC sensitive, wild type); assay type: functional, Homo sapiens; method in brief: as §1
[3] = test system: Jurkat; assay: Inhibitory concentration required to reduce human Jurkat leukemia (JLC sensitive, wild type) cell number to 50% of control cultures; assay type: functional, cell-based
[4] = test system: P388; assay: Inhibitory concentration required to reduce murine p388 leukemia cell number to 50% of control cultures; assay type: functional, cell-based; conditions: Mus musculus
[5] = test system: LLTC cell line; assay: Inhibitory concentration required to reduce Lewis lung carcinoma cell number to 50% of control cultures; assay type: functional, cell-based; conditions: Mus musculus
Method in brief: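 Lewis lung carcinoma cells seeded at 10³ per well and exposed to drug for 4 days. Growth read by sulforhodamine assay; IC50 is the drug concentration (nM) that cuts cell number to 50% of control cultures. Value is the mean of at least two independent determinations done in duplicate; coefficient of variation 7.9–8.5%.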

SMILES | Ratio [1] | Ratio [2] | IC50 [3] [nM] | IC50 [4] [nM] | IC50 [5] [nM]
CN(C)CCNC(=O)c1cccc2cc3cc(O)ccc3nc12 | 3 | 2.5 | 508 | 170 | 469
CN(C)CCNC(=O)c1cccc2cc3cccc(Cl)c3nc12 | – | 4.2 | – | 6.5 | 36
COc1ccc2cc3cccc(C(=O)NCCN(C)C)c3nc2c1 | 1.1 | 1.1 | 580 | 160 | 281
COc1cccc2c1C(=O)c1c(O)c3c(c(O)c1C2=O)C[C@@](O)(C(=O)CO)C[C@@H]3O[C@H]1C[C@H](N)[C@H](O)[C@H](C)O1 [DOXORUBICIN] | 12.7 | 4.39 | 9.6 | 15 | 22
CN(C)CCNC(=O)c1cccc2cc3cccc(Br)c3nc12 | 4.9 | 3.8 | 26 | 3.8 | 6.2
CN(C)CCNC(=O)c1cccc2cc3cc(C(F)(F)F)ccc3nc12 | 1 | 0.8 | 6390 | 8600 | 5950
CC(C)c1ccc2nc3c(C(=O)NCCN(C)C)cccc3cc2c1 | 1.2 | 0.9 | 7000 | 3700 | 5820
CN(C)CCNC(=O)c1cccc2cc3cccc(N(C)C)c3nc12 | 0.9 | 0.85 | 5710 | 1200 | 4130
CN(C)CCNC(=O)c1cccc2c(N)c3ccccc3nc12 | 6.1 | 4.6 | 27 | 8 | 5.3
Cc1c2ccccc2nc2c(C(=O)NCCN(C)C)cccc12 | 1 | 0.85 | 436 | 150 | 161
CN(C)CCNC(=O)c1cccc2c(-c3ccccc3)c3ccccc3nc12 | 1.1 | 0.8 | 2700 | 4100 | 1200
Cc1cccc2nc3c(C(=O)NCCN(C)C)cccc3cc12 | 1.05 | 0.95 | 1060 | 250 | 372
CN(C)CCNC(=O)c1cccc2cc3cccc(-c4ccccc4)c3nc12 | 1.4 | 1.55 | 1660 | 250 | 706
CN(C)CCNC(=O)c1cccc2cc3ccc(Cl)cc3nc12 | 1.3 | 1.1 | 397 | 125 | 156
CN(C)CCNC(=O)c1cccc2cc3ccc(F)cc3nc12 | 1.9 | 1.5 | 455 | 49 | 122
CC(C)c1cccc2cc3cccc(C(=O)NCCN(C)C)c3nc12 | 1 | 1 | 2500 | 650 | 832
CN(C)CCNC(=O)c1cccc2cc3ccccc3nc12 | 2.3 | 1.9 | 580 | 98 | 189
COc1cc(NS(C)(=O)=O)ccc1Nc1c2ccccc2nc2ccccc12 [AMSACRINE] | 73.7 | 84.9 | 37 | 20 | 12
CN(C)CCNC(=O)c1cccc2cc3c(Cl)cccc3nc12 | 1.3 | 1.25 | 919 | 120 | 258
